# Test results published in ChEMBL document CHEMBL4513216, “Probing the Open Global Health Chemical Diversity Library for Multistage-Active Starting Points for Next-Generation Antimalarials” (ACS Infect Dis, 2020).
# Assay: Toxicity liver stage against HepG2, at 10uM
# Type: cell-based
# Set-up: test concentration 10 uM, cell line HepG2-A16-CD81EGFP
# Conditions: human, HepG2-A16-CD81EGFP cells; read-out: INHIBITION
# In short: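 Uninfected HepG2-A16-CD81EGFP cells, 3 × 10^3 per well, 1536-well, plated on prespotted compound at 10 μM final, parasite-free screening media added to match infected plates; puromycin 10 μM positive, DMSO 0.5% negative; run in parallel with 48 h PbLuc assay at 37 °C, 5% CO2; viability by CellTiter-Glo luminescence, normalized to controls.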
smiles,measurement,value
CCOC(=O)Cn1ccc(O)c(Cc2ccc(Cl)cc2Cl)c1=O,cytotoxicity at 10 µM,4.19%
COc1ccc2oc(C(C)NC(=O)NC3CCN(C)CC3)c(C)c2c1 (configuration not stated),cytotoxicity at 10 µM,2.62%
Cc1ccc(CNC2(Cc3cc(C(C)(C)O)on3)COC2)o1,cytotoxicity at 10 µM,-1.18%
Cc1ccc(-n2nc(C)c3c(C)cc(OCC(=O)NC(C)C)nc32)cc1,cytotoxicity at 10 µM,-3.61%
COc1c(C(=O)N2CCOCC2)cnc2c1c(C)nn2C,cytotoxicity at 10 µM,1.64%
CNC(=O)CN1C(=O)CCC12CCCN(CCc1ccccc1)C2 (configuration not stated),cytotoxicity at 10 µM,1.35%
CC(=O)N1CCCC2(CCN(c3ccccc3)C2=O)C1 (configuration not stated),cytotoxicity at 10 µM,1.91%
Cc1cc(C(=O)N2CC[C@@H](O)[C@@H]2Cc2ccccc2)no1,cytotoxicity at 10 µM,-1.36%
CS(=O)(=O)N1CCCC12CCCN(c1nccs1)C2 (configuration not stated),cytotoxicity at 10 µM,4.92%
Cc1noc([C@]23COC[C@H]2CN(S(=O)(=O)C2CC2)C3)n1,cytotoxicity at 10 µM,8.1%
CCN1CCC2(COCc3c(C)nc(N(C)C)nc32)C1 (configuration not stated),cytotoxicity at 10 µM,5.76%
COCCNC(=O)Cn1c(-c2ccc(Cl)cc2)nc(C)c(CCO)c1=O,cytotoxicity at 10 µM,-13.1%
CCc1cnc2c(c1NCc1ccncc1)c(=O)n(C)c(=O)n2C,cytotoxicity at 10 µM,-12.1%
Cc1ccc(N2CCN(C(=O)COc3ccccc3)CC2)nn1,cytotoxicity at 10 µM,-14.6%
COCC1CN(Cc2cc(C)on2)Cc2cn(C)nc21 (configuration not stated),cytotoxicity at 10 µM,-6.07%
O=c1c2c(ncn1CCCO)nc1n2CCC1,cytotoxicity at 10 µM,-3.89%
CC1(C)CC(=O)N(CC(=O)Nc2ccon2)c2ccccc21,cytotoxicity at 10 µM,-3.43%
COCC(=O)N1CCCC1(C(=O)N(C)C)c1cnccn1 (configuration not stated),cytotoxicity at 10 µM,3.96%
COCCC(=O)NCCc1nc(N(C)C)ncc1-c1ccncc1,cytotoxicity at 10 µM,1.68%
COc1ccc(CN(C)[C@@H]2CN(S(=O)(=O)C(C)C)C[C@H]2O)cc1,cytotoxicity at 10 µM,0.465%
COc1ccc2c(c1)C(=O)NC1(CC2)CCN(Cc2cccnc2)C1 (configuration not stated),cytotoxicity at 10 µM,0.295%
CNC(=O)c1ccc(C2CN(Cc3ccc(F)cc3)CCO2)nc1 (configuration not stated),cytotoxicity at 10 µM,-0.378%
CC(C)c1nc(O)c2nnn(C[C@H]3CCCN(Cc4cccs4)C3)c2n1,cytotoxicity at 10 µM,10.8%
COc1ccc(N2CCN(C(=O)OC(C)(C)C)C(C(=O)O)C2)cc1 (configuration not stated),cytotoxicity at 10 µM,-0.318%
CC(=O)N1CCC(c2ccnc(Nc3cc(C(F)(F)F)ccn3)n2)C1 (configuration not stated),cytotoxicity at 10 µM,11%
Cc1cn[nH]c1C1CCCCN1C(=O)CCc1ccc(F)cc1 (configuration not stated),cytotoxicity at 10 µM,1.52%
COc1ccccc1N1CCC(NCc2c(C)noc2C)C1 (configuration not stated),cytotoxicity at 10 µM,1.81%
COC(=O)CC(NC(=O)c1cccc(N2CCCC2=O)c1)C(=O)OC (configuration not stated),cytotoxicity at 10 µM,-55.6%
CC1CCN(C(=O)c2cn(-c3ccc(C(F)(F)F)cn3)nn2)CC1,cytotoxicity at 10 µM,-53.1%
COc1ccc(F)cc1Cn1nc(C(N)=O)ccc1=O,cytotoxicity at 10 µM,-2.52%
CC(C)Cn1ccnc1CNC(=O)NC(C)(C)c1nccs1,cytotoxicity at 10 µM,-5.66%
CC(NCCn1cccn1)c1ccccc1Cl (configuration not stated),cytotoxicity at 10 µM,-5.03%
CCCC(C)CS(=O)(=O)NCc1cccnc1OC (configuration not stated),cytotoxicity at 10 µM,-18%
CNC(=O)NCCc1csc2ccccc12,cytotoxicity at 10 µM,2.22%
Cc1noc(C(C)Nc2ccc3oc(C)nc3c2)n1 (configuration not stated),cytotoxicity at 10 µM,1.81%
COC(=O)c1ccc2c(c1)CCCN2S(=O)(=O)c1cn(C)c(C)n1,cytotoxicity at 10 µM,3.94%
Cc1cc(NC(=O)NCc2ccncc2)ccc1OC(C)C,cytotoxicity at 10 µM,-8.36%
Cc1oc(CNC(=O)Cc2ccc3ccccc3c2)cc1C(=O)O,cytotoxicity at 10 µM,3.63%
CC(C#N)(NC(=O)c1ccc(C#N)cc1)C1CC1 (configuration not stated),cytotoxicity at 10 µM,-3.67%
Cn1c(NCCN2CCCCCC2)c(C#N)c(=O)n(C)c1=O,cytotoxicity at 10 µM,0.0687%
CCc1ncc2c(n1)CN(Cc1cccc3c1OCCO3)CC2,cytotoxicity at 10 µM,-8.42%
Cc1ccc(NS(=O)(=O)c2c[nH]c3ncccc23)nc1,cytotoxicity at 10 µM,6.43%
Cc1cc(NS(=O)(=O)c2c[nH]c3ncccc23)no1,cytotoxicity at 10 µM,-1.69%
CN(C(=O)[C@H]1CSCN1C(=O)OC(C)(C)C)C1CC1,cytotoxicity at 10 µM,15.4%
Cc1cn2c(n1)CCC(NC(=O)CCOc1ccccc1F)C2 (configuration not stated),cytotoxicity at 10 µM,5.27%
Cc1nc(C)n(CC2CCCN(Cc3nnc(C4CC4)o3)C2)n1 (configuration not stated),cytotoxicity at 10 µM,-12.9%
COc1ccccc1C(=O)N1CCCC1c1nncn1CC(C)C (configuration not stated),cytotoxicity at 10 µM,-2.96%
Cc1oc2nc[nH]c(=O)c2c1C(=O)N1CCCC(n2cccn2)C1 (configuration not stated),cytotoxicity at 10 µM,-0.513%
O=C(C1CCCOC1)N1CCCCc2ccccc21 (configuration not stated),cytotoxicity at 10 µM,-5.51%
CSc1nc(C2CC2)nc(C)c1C(=O)NCc1ccco1,cytotoxicity at 10 µM,5.25%
CCC(CC)(CNC(=O)NC1CCCC1(C)C)S(C)(=O)=O (configuration not stated),cytotoxicity at 10 µM,9.18%
COCCN1CCC(NCc2c(C(C)C)nn(C)c2N(C)C)CC1,cytotoxicity at 10 µM,11.6%
c1ccc(OCc2nc(CNCCn3cccn3)cs2)cc1,cytotoxicity at 10 µM,7.53%
NC(=O)N1CCCN(CCc2nc(-c3cccc(Cl)c3)no2)CC1,cytotoxicity at 10 µM,14.8%
CS(=O)(=O)c1nnc(NC(=O)CCc2cccs2)[nH]1,cytotoxicity at 10 µM,8.91%
Cc1cnn(Cc2cc(F)ccc2F)c1NC(=O)C1COCCO1 (configuration not stated),cytotoxicity at 10 µM,21.5%
CN(C)C(=O)CN(C)C(=O)c1cnc(Cc2ccc(F)cc2)s1,cytotoxicity at 10 µM,8.66%
COc1cccc(CN(C)C(=O)Nc2ccc3c(c2)OCCO3)c1,cytotoxicity at 10 µM,-0.627%
Cc1csc(N2CCN(Cc3ccccn3)CC2C)n1 (configuration not stated),cytotoxicity at 10 µM,-8.84%
Cc1cc(C)n(CC2CCCN2C(=O)c2ccc3[nH]nnc3c2)n1 (configuration not stated),cytotoxicity at 10 µM,-13.1%
C[C@H](NS(C)(=O)=O)C(=O)NCc1cc(-c2ccco2)n[nH]1,cytotoxicity at 10 µM,-8.27%
CC(C)CNc1nccc(-c2cnc3sc(Cl)cn3c2=O)n1,cytotoxicity at 10 µM,-0.723%
Cc1nc2c(c(N(C)C)n1)CCN(C(=O)c1ccc(N)nc1)C2,cytotoxicity at 10 µM,-8.26%
Cc1ccccc1C(C(=O)N(Cc1cnn(C)c1)CC(C)C)N(C)C (configuration not stated),cytotoxicity at 10 µM,2.66%
CC(C)(CN1C[C@H](Nc2ncccn2)[C@@H](C2CC2)C1)N1CCOCC1,cytotoxicity at 10 µM,5.41%
CCC[C@H]1CN(C(=O)c2ccc3[nH]c(CO)nc3c2)C[C@@H]1N,cytotoxicity at 10 µM,3.96%
O=C(c1ccoc1)N1CCCN(C(=O)c2ccc(C3CCCN3)s2)CC1 (configuration not stated),cytotoxicity at 10 µM,1.27%
CC(Nc1ncnc2c1CCNCC2)c1nc2c(s1)CCCC2 (configuration not stated),cytotoxicity at 10 µM,1.28%
O=C(NC[C@@H]1CCCO1)c1ccc(S(=O)(=O)N[C@@H]2CCNC2)cc1,cytotoxicity at 10 µM,-42.2%
Cc1nc2c(c(=O)n1C)CN(C(=O)C1CCCN(CC(N)=O)C1)C2 (configuration not stated),cytotoxicity at 10 µM,-6%
Cc1ncsc1CCN(C)C(=O)c1ncccc1O,cytotoxicity at 10 µM,-5.43%
COc1ccc(F)c(-c2ccnc(N)c2)c1,cytotoxicity at 10 µM,8.52%
O=C(O)CC1COCCN1Cc1ccccc1OCCc1ccccc1 (configuration not stated),cytotoxicity at 10 µM,2.4%
O=C(CCCc1cn[nH]c1)N1C[C@@H](CN2CCOCC2)[C@@H](CO)C1,cytotoxicity at 10 µM,-15.8%
Cc1cccc(Cn2cc(C)c(N)n2)c1,cytotoxicity at 10 µM,-4.14%
Cc1ccc(-n2ncc(C(=O)N3CCCC3c3cnn(C)c3)c2C)cc1 (configuration not stated),cytotoxicity at 10 µM,-7.79%
CC(C)CC(=O)NS(=O)(=O)c1ccc(C#N)cc1C(F)(F)F,cytotoxicity at 10 µM,-8.64%
CC(C(=O)Nc1ccc(N2CCCCC2)nc1)n1ccnc1 (configuration not stated),cytotoxicity at 10 µM,-29.8%
CN(C)c1ccc(C(=O)N2CCN(c3cnccn3)CC2)cn1,cytotoxicity at 10 µM,-4.98%
O=C(NCCNc1ncccn1)C1CC(=O)N(Cc2ccco2)C1 (configuration not stated),cytotoxicity at 10 µM,-8.78%
O=C(NCCCn1nc2ccccn2c1=O)Nc1ccccc1,cytotoxicity at 10 µM,-13.6%
Cn1nc2c(cc1=O)CN(Cc1coc(-c3ccccc3)n1)CC2,cytotoxicity at 10 µM,-4.5%
CC(C)n1cnnc1C1CCCN(C(=O)COCc2ccccc2)C1 (configuration not stated),cytotoxicity at 10 µM,-20.3%
C1CC(c2noc(C3CC3)n2)N(Cc2nc(C3CC3)no2)C1 (configuration not stated),cytotoxicity at 10 µM,-12.8%
COc1c(C)cnc(CN(C)C(=O)c2ccccc2F)c1C,cytotoxicity at 10 µM,-9.11%
Cc1nn(C)c(C)c1C1COCCN1C(=O)c1cnc(N)c(Cl)c1 (configuration not stated),cytotoxicity at 10 µM,-8.21%
Nc1cc2c(nn1)CCN(C(=O)CC1CCCC1)C2,cytotoxicity at 10 µM,-6.31%
CC(NC(=O)c1cccs1)C(=O)NCc1cccnc1N1CCCCC1 (configuration not stated),cytotoxicity at 10 µM,-8.57%
CC(=O)N1CCN(Cc2nccs2)CC2(CC(=O)N(C)C2)C1 (configuration not stated),cytotoxicity at 10 µM,3.03%
c1ccc(CN2CCCn3nnc(Cn4cccc4)c3C2)nc1,cytotoxicity at 10 µM,8.37%
O=C(CN1CC(c2nc(Cc3ccccc3)no2)C1)NCC1CCCO1 (configuration not stated),cytotoxicity at 10 µM,-6.06%
CC(C)NC(=O)[C@@H]1CCO[C@@H]2CCN(c3ncccn3)C[C@@H]21,cytotoxicity at 10 µM,7.92%
c1csc(CN2CCc3onc(Cn4cccc4)c3C2)c1,cytotoxicity at 10 µM,6.59%
COc1cccc(CN2CCc3nc(C(N)=O)sc3CC2)c1,cytotoxicity at 10 µM,-3.79%
CC1c2ncc(Cn3cncn3)n2CCN1C1CCOCC1 (configuration not stated),cytotoxicity at 10 µM,4.28%
COCCN1CCO[C@@H]2CN(Cc3ccccc3OC)C[C@@H]2C1,cytotoxicity at 10 µM,-2.48%
O=C(O)CN1CCC(C(F)(F)F)CC1,cytotoxicity at 10 µM,17.2%
CN(C)C(=O)N1CC[C@H]2[C@H]1CCN2c1nncs1,cytotoxicity at 10 µM,-1.19%
CCN1CCOCC12CCN(c1ccc(C#N)cc1)CC2,cytotoxicity at 10 µM,-6.93%
O=S(=O)(c1ccc(F)cc1)N1CC[C@H]2[C@H]1CCN2c1ncccn1,cytotoxicity at 10 µM,-2.85%
Cc1cnc(N2CCN(C)c3ncccc3C2)nc1,cytotoxicity at 10 µM,-5.86%
O=C(c1c[nH]cn1)N1CCC(F)(F)C2(CCN(c3ncccn3)C2)C1 (configuration not stated),cytotoxicity at 10 µM,9.76%
CC(C)NC(=O)N1CCOC2(CCCN(c3ncccc3F)C2)C1 (configuration not stated),cytotoxicity at 10 µM,-4.45%
O=C(c1ccco1)N1CCCC2(CN(Cc3cccs3)CCO2)C1 (configuration not stated),cytotoxicity at 10 µM,-2.3%
CNC(=O)CNC1CC2(CCN(c3ncccn3)CC2)c2ccccc21 (configuration not stated),cytotoxicity at 10 µM,4.68%
COCC1Cn2nnc(-c3cnn(C)c3)c2CN1Cc1cccs1 (configuration not stated),cytotoxicity at 10 µM,6.24%
CCOCC(=O)N1Cc2[nH]nc(COCC3CC3)c2C1,cytotoxicity at 10 µM,9.29%
O=C1CCCC2=C1C(c1ccccc1Cl)C1C(=O)NN=C1N2 (configuration not stated),cytotoxicity at 10 µM,-11.6%
CCCc1cc(N2CCC(NC3CCC(O)CC3)CC2)nc(C)n1 (configuration not stated),cytotoxicity at 10 µM,-4.35%
CC(C)c1cc(C(=O)N2C[C@@H]3CC[C@H]2CN(Cc2cccnc2)C3)no1,cytotoxicity at 10 µM,2.55%
COc1cc(N2C[C@H]3CC[C@@H](C2)N(CC2CCC2)C3=O)ncn1,cytotoxicity at 10 µM,-1.15%
CC(C)CN1C[C@@H]2C[C@H](C(=O)Nc3cccnc3)[C@H](C1)O2,cytotoxicity at 10 µM,7.8%
